Laboratory results reported in ChEMBL document CHEMBL2401666, “Structure-based design of novel HCV NS5B thumb pocket 2 allosteric inhibitors with submicromolar gt1 replicon potency: discovery of a quinazolinone chemotype” (Bioorg Med Chem Lett, 2013).

What was measured:
[1] = Half life in rat liver microsomes at 2 uM; assay type: ADME, Microsome
[2] = Permeability across apical to basolateral side in human Caco2 cells at 10 uM; assay type: ADME, cell-based; conditions: Caco-2, read-out: permeability
How it was run: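 Caco-2 monolayer, apical-to-basolateral transport at 10 µM across a pH 6.8–7.4 gradient; apparent permeability in cm/s ×10^-6.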

[3] = Half life in human liver microsomes at 2 uM; assay type: ADME, Microsome
[4] = Lipophilicity, log D of the compound at pH 7.4; assay type: physicochemical; conditions: buffer

SMILES	half-life at 2 µM [1]	Papp A→B at 10 µM [2]	half-life at 2 µM [3]	logD [4]
CC(C)N(c1ccc(Oc2ccccc2C(F)(F)F)cc1C(=O)O)C(=O)[C@H]1CC[C@H](C)CC1	1.53 h	17 ×10⁻⁶ cm/s	1.98 h	
COc1ccc2c(c1)c(=O)ncn2Cc1ccc(F)cc1F				1.8
O=c1ncn(Cc2ccc(F)cc2F)c2ccc(Oc3ccncc3C(F)(F)F)cc12				3
COc1ccnc(Oc2ccc3c(c2)c(=O)ncn3Cc2ccc(F)cc2F)c1C(F)(F)F	0.433 h	11 ×10⁻⁶ cm/s	1.33 h	3.5
O=c1ncn(Cc2c(F)cc(F)cc2F)c2ccc(Oc3ccccc3)cc12				3.2
CC(C)N(c1ccc(Oc2ncccc2C(F)(F)F)cc1C(=O)O)C(=O)[C@H]1CC[C@H](C)CC1	1 h	19 ×10⁻⁶ cm/s	1.15 h	
O=c1nc[nH]c2ccc(Oc3ncccc3C(F)(F)F)cc12				2.5
O=c1ncn(CC2CCCC2)c2ccc(Oc3ncccc3C(F)(F)F)cc12				3.3
Cc1ccc(Cn2cnc(=O)c3cc(Oc4ncccc4C(F)(F)F)ccc32)cc1				3.7
O=c1ncn(Cc2ccc(Br)cc2F)c2ccc(Oc3ncccc3C(F)(F)F)cc12	1 h	7.1 ×10⁻⁶ cm/s	1.55 h	

Results, then the compound that gave them:

half-life at 2 µM [1]	Papp A→B at 10 µM [2]	half-life at 2 µM [3]	logD [4]	SMILES
			3	O=c1ncn(Cc2c(F)cc(F)cc2F)c2ccc(Oc3cnccc3C(F)(F)F)cc12
0.367 h	11 ×10⁻⁶ cm/s	> 5 h	2.9	O=c1ncn(Cc2c(F)cc(F)cc2F)c2ccc(Oc3cccnc3C(F)(F)F)cc12
			4.2	O=c1ncn(Cc2c(F)cc(F)cc2F)c2ccc(Oc3ccccc3C(F)(F)F)cc12
0.25 h	7.9 ×10⁻⁶ cm/s	1.4 h	3.3	COc1ccnc(Oc2ccc3c(c2)c(=O)ncn3Cc2c(F)cc(F)cc2F)c1C(F)(F)F
0.25 h	8.4 ×10⁻⁶ cm/s	0.75 h	3.8	Cc1ccc(Cn2cnc(=O)c3cc(Oc4ncccc4C(F)(F)F)ccc32)c(F)c1
0.517 h	13 ×10⁻⁶ cm/s	1.83 h		O=c1ncn(Cc2ccc(F)cc2F)c2ccc(Oc3ncccc3C(F)(F)F)cc12
0.633 h	12 ×10⁻⁶ cm/s	2.05 h	3.3	O=c1ncn(Cc2c(F)cc(F)cc2F)c2ccc(Oc3ncccc3C(F)(F)F)cc12
			3.9	O=c1ncn(Cc2ccc(F)cc2F)c2cc(F)c(Oc3ncccc3C(F)(F)F)cc12
